Experimental data as given in ChEMBL document CHEMBL1150355, “Design and evaluation of a novel series of 2,3-oxidosqualene cyclase inhibitors with low systemic exposure, relationship between pharmacokinetic properties and ocular toxicity” (Bioorg Med Chem, 2008).
Calls of active or inactive are those of the source. The calls are words filed in the database; no cut-off is given here.

Columns and labels:
[1] = molecular target: T1, Lanosterol synthase (Homo sapiens) (UniProt P48449); experiment: Inhibition of 2,3-oxidosqualene-lanosterol cyclase at 200 nM
T1 sequence (whole entry): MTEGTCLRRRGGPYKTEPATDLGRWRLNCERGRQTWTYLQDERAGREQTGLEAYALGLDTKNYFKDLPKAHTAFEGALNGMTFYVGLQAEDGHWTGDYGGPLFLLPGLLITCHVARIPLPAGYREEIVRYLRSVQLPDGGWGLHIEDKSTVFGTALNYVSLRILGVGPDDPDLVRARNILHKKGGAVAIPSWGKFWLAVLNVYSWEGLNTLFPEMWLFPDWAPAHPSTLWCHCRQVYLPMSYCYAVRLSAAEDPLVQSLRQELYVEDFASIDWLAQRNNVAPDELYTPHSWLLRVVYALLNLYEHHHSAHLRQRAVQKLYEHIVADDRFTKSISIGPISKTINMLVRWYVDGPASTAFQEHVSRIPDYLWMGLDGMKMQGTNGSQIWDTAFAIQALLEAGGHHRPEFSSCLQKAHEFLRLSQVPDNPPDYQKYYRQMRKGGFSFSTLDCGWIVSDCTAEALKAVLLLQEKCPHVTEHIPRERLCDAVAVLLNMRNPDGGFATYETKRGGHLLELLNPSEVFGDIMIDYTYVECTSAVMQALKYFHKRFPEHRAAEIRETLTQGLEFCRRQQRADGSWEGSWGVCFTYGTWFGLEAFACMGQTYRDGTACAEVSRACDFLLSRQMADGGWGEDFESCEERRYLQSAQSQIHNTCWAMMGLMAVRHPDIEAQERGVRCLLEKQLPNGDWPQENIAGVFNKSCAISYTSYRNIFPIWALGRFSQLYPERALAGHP
How it was run: (§1)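 HepG2 cells were incubated 24 h with compound in BME with 10% fetal calf serum, then labelled with [14C]mevalonate (7.4 kBq). Lipids were extracted with heptane/isopropanol and separated by TLC. [14C]cholesterol, MES and DES were identified against standards and quantified by phosphorimaging, scoring cholesterol synthesis inhibition together with MES/DES formation.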

Rattus norvegicus [2] = experiment: Induction of neosynthetized 2,3 mono-epoxysqualene synthesis in OFA rat lens at 2 mg/kg, po after 8 hrs relative to BIBB 515; format: functional, Lens of camera-type eye
How it was run: (§2)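 Male OFA rats dosed orally at 2 mg/kg. Sterol synthesis was labelled by ip [14C]mevalonate (370 kBq) for the final hour, giving 3 h or 8 h total exposure. Lens and liver lipids were extracted with isopropanol, separated by TLC, and cholesterol and MES radioactivity quantified by phosphorimaging. Cholesterol inhibition is relative to vehicle-treated rats, and MES as % of BIBB 515-treated rats (100%).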

Rattus norvegicus [3] = experiment: Induction of neosynthetized 2,3 mono-epoxysqualene synthesis in OFA rat liver at 2 mg/kg, po after 3 hrs relative to BIBB 515; format: functional; how it was run: as §2
Lanosterol synthase = molecular target: T2, Lanosterol synthase (Homo sapiens, UniProt P48449); experiment: Inhibition of 2,3-oxidosqualene-lanosterol cyclase; how it was run: as §1
T2 sequence (P48449 whole entry): T1 sequence (whole entry)

Rattus norvegicus [4] = experiment: Induction of neosynthetized 2,3 mono-epoxysqualene synthesis in OFA rat liver at 2 mg/kg, po after 8 hrs relative to BIBB 515; format: functional; how it was run: as §2
Rattus norvegicus [5] = experiment: Induction of neosynthetized 2,3 mono-epoxysqualene synthesis in OFA rat lens at 2 mg/kg, po after 3 hrs relative to BIBB 515; format: functional, Lens of camera-type eye; how it was run: as §2
[6] = Biodistribution in OFA rat liver at 1 mg/kg, iv after 6 hrs; format: ADME, organism-based; design: dose 1 mg/kg, route intravenous; settings: read-out: Drug uptake
How it was run: (§3)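 OFA rats (n = 10) dosed 1 mg/kg by iv bolus via penis vein in 10% DMA/90% PEG200. Plasma and tissue homogenates in borate buffer 0.1 M pH 11.5 were extracted with ethyl ether and analysed by LC. Plasma AUC was computed over 0–6 h.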

[7] = AUC (0 to 6 hrs) in OFA rat at 1 mg/kg, iv; format: ADME, organism-based; design: time < 6 hr, dose 1 mg/kg, route intravenous; settings: plasma; how it was run: as §3
Rattus norvegicus [8] = experiment: Inhibition of neosynthetized cholesterol synthesis in OFA rat lens at 2 mg/kg, po after 3 hrs; format: functional; settings: Lens of camera-type eye; how it was run: as §2
Rattus norvegicus [9] = experiment: Inhibition of neosynthetized cholesterol synthesis in OFA rat liver at 2 mg/kg, po after 8 hrs; format: functional; how it was run: as §2
[10] = Biodistribution in OFA rat liver at 1 mg/kg, iv after 2 hrs; format: ADME, organism-based; design: dose 1 mg/kg, route intravenous; settings: read-out: Drug uptake; how it was run: as §3
Rattus norvegicus [11] = experiment: Inhibition of neosynthetized cholesterol synthesis in OFA rat lens at 2 mg/kg, po after 8 hrs; format: functional; settings: Lens of camera-type eye; how it was run: as §2
[12] = Metabolic stability in rat liver microsomes assessed as intrinsic clearance […]; format: ADME, Microsome
[13] = Biodistribution in OFA rat eyes at 1 mg/kg, iv after 2 hrs; format: ADME, organism-based; design: dose 1 mg/kg, route intravenous; settings: eye, read-out: Drug uptake; how it was run: as §3
[14] = Biodistribution in OFA rat eyes at 1 mg/kg, iv after 6 hrs; format: ADME, organism-based; design: dose 1 mg/kg, route intravenous; settings: eye, read-out: Drug uptake; how it was run: as §3
Rattus norvegicus [15] = experiment: Inhibition of neosynthetized cholesterol synthesis in OFA rat liver at 2 mg/kg, po after 3 hrs; format: functional; how it was run: as §2

## O=C(c1ccc(Cl)cc1)N1CCN(Cc2ccc(-c3ccn[nH]3)cc2)CC1
[1]
  Activity: inactive

## Cn1cc(-c2ccc(CN3CCN(C(=O)c4ccc(Cl)cc4)CC3)cc2)cn1
[1]
  Activity: inactive

## O=C(c1ccc(Cl)cc1)N1CCN(Cc2ccc(-n3cccn3)cc2)CC1
[1]
  Activity: inactive

## Cc1nc(-c2ccc(CN3CCN(C(=O)c4ccc(Cl)cc4)CC3)cc2)no1
[1]
  Activity: inactive

## CN(C)Cc1ccc(CN2CCN(C(=O)c3ccc(OC(F)(F)F)cc3)CC2)cc1
Rattus norvegicus [2]
  Activity: 51%
Rattus norvegicus [3]
  Activity: 100%
Lanosterol synthase
  IC50: 20 nM
Rattus norvegicus [4]
  Activity: 241%
Rattus norvegicus [5]
  Activity: 175%
[6]
  concentration at 6 h: 1320 ng/g
[7]
  AUC(0-t) at 6 h: 362 ng·h/mL
Rattus norvegicus [8]
  inhibition in vivo at 2 mg/kg: 64%
Rattus norvegicus [9]
  inhibition in vivo at 2 mg/kg: 69%
[10]
  concentration at 2 h: 2420 ng/g
Rattus norvegicus [11]
  inhibition in vivo at 2 mg/kg: 66%
[12]
  CLint scaled: 3.6 mL/min/g
[13]
  concentration at 2 h: 260 ng/g
[14]
  concentration at 6 h: 194 ng/g
Rattus norvegicus [15]
  inhibition in vivo at 2 mg/kg: 83%

## O=S(=O)(NCCc1ccc(-c2ccc(CN3CCCC3)cc2)cc1)c1ccc(Cl)cc1
Lanosterol synthase
  IC50: 63 nM

## O=S(=O)(c1ccc(Cl)cc1)N1CCN(Cc2cccc(-c3ccncc3)c2)CC1
Lanosterol synthase
  IC50: 500 nM

## CN(C)Cc1ccc(CN2CCN(S(=O)(=O)c3ccc(Cl)cc3)CC2)cc1
Rattus norvegicus [3]
  Activity: 55%
Lanosterol synthase
  IC50: 32 nM
[12]
  CLint scaled: 2.5 mL/min/g
Rattus norvegicus [15]
  inhibition in vivo at 2 mg/kg: 74%

## COc1ccc(C(=O)N2CCN(Cc3ccc(-c4ccncc4)cc3)CC2)cc1
Lanosterol synthase
  IC50: 2510 nM

## CN(C)Cc1ccc(CN2CCN(C(=O)c3ccc(Cl)cc3)CC2)cc1
Lanosterol synthase
  IC50: 40 nM
